pIC50: −log10 of the molar value.
Key:
[1] = molecular target: T1, A disintegrin and metalloproteinase with thrombospondin motifs 4 (Homo sapiens, UniProt O75173); test: Inhibition of human recombinant aggrecanase 1 after 150 mins by fluorescence plate reader
T1 sequence (O75173 whole entry): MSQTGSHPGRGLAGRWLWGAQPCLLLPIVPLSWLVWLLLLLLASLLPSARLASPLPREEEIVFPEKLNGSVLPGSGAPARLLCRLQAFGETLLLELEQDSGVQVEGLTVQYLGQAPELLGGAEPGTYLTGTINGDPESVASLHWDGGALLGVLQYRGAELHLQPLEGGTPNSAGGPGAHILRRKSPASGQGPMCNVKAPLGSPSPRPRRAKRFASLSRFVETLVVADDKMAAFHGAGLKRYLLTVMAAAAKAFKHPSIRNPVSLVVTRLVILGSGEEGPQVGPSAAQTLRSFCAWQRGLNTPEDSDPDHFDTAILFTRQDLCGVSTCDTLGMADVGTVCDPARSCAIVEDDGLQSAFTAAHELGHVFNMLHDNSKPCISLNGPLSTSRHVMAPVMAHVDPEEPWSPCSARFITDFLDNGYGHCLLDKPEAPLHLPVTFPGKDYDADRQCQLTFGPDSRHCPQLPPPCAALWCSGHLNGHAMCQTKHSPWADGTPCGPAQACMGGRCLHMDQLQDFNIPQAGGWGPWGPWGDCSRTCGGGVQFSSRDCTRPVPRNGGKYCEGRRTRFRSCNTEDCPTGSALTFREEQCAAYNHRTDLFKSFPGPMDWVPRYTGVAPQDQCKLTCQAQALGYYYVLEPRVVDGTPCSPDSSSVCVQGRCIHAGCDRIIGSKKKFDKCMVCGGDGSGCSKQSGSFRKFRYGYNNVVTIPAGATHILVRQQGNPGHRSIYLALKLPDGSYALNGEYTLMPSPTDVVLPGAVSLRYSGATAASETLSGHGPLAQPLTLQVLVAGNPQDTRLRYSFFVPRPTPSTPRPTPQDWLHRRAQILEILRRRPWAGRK

[2] = molecular target: T2, A disintegrin and metalloproteinase with thrombospondin motifs 5 (Homo sapiens, UniProt Q9UNA0); test: Inhibition of human recombinant aggrecanase 2 after 150 mins by fluorescence plate reader
T2 sequence (Q9UNA0 whole entry): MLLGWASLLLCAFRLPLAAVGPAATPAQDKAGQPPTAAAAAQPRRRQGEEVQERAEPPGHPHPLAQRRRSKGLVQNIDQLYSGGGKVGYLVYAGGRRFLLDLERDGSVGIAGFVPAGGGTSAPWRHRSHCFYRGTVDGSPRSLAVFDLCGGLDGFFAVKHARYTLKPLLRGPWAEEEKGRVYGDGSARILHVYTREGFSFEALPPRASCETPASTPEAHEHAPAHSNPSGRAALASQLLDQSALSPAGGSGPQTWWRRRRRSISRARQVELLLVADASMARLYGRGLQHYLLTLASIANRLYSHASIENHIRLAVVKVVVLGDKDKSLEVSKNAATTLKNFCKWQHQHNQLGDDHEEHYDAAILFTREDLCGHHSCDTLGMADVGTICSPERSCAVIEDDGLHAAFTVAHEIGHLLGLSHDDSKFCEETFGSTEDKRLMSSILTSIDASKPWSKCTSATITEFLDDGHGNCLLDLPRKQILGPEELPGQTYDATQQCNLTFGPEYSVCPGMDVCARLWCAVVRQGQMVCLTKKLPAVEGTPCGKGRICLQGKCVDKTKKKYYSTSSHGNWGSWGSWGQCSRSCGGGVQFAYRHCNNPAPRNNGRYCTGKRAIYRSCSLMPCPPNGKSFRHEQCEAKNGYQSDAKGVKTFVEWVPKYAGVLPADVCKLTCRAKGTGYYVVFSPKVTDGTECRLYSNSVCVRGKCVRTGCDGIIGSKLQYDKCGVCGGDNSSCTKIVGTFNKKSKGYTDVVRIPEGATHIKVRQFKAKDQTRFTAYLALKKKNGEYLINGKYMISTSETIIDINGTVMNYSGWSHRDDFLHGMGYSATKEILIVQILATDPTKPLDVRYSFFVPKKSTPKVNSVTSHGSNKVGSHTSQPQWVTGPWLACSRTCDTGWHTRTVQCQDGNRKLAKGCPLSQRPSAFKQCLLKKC

[3] = molecular target: Matrix metalloproteinase-14 (Homo sapiens, UniProt P50281); test: Inhibition of human recombinant MMP14 after 60 mins by fluorescence plate reader
Procedure, shortened: (§1)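 Recombinant human enzyme at 20 ng/mL with 10 μM MOCAc-Lys-Pro-Leu-Gly-Leu-A2pr(Dnp)-Ala-Arg-NH₂, in 100 mM Tris-HCl pH 7.5, 150 mM NaCl, 10 mM CaCl₂, 0.05% Brij-35. Enzyme pretreated with inhibitor for 15 min at 25 °C, then substrate added. Fluorescence (ex 325, em 405 nm) read at 60 min. IC50 taken from three points in the linear range; mean of ≥2 determinations.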

[4] = molecular target: Disintegrin and metalloproteinase domain-containing protein 17 (Homo sapiens, UniProt P78536); test: Inhibition of human recombinant TACE after 60 mins by fluorescence plate reader
Disintegrin and metalloproteinase domain-containing protein 17, sequence (P78536 whole entry, the tested form may be a part): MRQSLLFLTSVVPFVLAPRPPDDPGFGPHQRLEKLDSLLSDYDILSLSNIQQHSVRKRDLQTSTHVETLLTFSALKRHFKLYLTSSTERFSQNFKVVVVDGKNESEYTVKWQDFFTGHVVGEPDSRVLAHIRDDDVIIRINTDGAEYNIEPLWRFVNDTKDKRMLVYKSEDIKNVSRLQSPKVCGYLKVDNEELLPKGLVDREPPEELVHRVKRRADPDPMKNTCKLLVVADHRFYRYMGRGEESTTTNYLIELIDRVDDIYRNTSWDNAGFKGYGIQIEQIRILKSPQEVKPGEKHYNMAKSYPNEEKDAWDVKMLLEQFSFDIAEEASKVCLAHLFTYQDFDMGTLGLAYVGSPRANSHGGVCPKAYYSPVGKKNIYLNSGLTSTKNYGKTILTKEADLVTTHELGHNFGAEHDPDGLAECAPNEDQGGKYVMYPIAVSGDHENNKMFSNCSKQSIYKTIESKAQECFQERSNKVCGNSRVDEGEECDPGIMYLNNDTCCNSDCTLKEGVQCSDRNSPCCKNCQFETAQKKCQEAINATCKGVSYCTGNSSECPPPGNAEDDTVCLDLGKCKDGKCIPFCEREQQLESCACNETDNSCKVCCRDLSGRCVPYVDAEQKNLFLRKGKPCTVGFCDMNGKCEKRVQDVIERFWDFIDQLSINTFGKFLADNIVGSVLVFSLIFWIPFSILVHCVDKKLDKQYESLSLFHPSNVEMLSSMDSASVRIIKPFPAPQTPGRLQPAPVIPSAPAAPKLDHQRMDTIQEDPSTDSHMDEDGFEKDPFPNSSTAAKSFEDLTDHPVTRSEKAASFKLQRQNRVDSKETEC
Procedure, shortened: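 rh-TACE at 80 ng/mL with 10 μM MCA-Pro-Leu-Ala-Gln-Ala-Val-Dpa-Arg-Ser-Ser-Ser-Arg-NH₂, in 100 mM Tris-HCl pH 7.5, 150 mM NaCl, 10 mM CaCl₂, 0.05% Brij-35. Inhibitor preincubated for 15 min at 25 °C. Fluorescence (ex 325/em 405 nm) read at 60 min. IC50 from three linear-range points; mean of ≥2.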

Homo sapiens = species: Homo sapiens; test: Selectivity ratio of IC50 for human recombinant MMP14 to IC50 for human recombinant aggrecanase 2
Interstitial collagenase = molecular target: T3, Interstitial collagenase (Homo sapiens, UniProt P03956); test: Inhibition of human recombinant MMP1 after 60 mins by fluorescence plate reader; procedure, shortened: as §1
T3 sequence (P03956 whole entry): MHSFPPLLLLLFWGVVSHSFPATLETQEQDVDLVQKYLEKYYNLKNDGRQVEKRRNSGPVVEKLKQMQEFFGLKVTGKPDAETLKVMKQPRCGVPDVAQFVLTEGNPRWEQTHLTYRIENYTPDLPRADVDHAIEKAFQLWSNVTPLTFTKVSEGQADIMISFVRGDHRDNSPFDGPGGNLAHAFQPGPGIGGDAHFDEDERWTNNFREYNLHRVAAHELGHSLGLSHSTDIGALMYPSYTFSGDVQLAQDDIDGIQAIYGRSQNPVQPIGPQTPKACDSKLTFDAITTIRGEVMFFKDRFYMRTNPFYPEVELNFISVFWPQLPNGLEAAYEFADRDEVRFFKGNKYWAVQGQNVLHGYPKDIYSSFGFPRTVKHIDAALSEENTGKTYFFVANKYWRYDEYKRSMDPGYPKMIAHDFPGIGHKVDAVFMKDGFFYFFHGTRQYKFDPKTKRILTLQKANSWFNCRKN

| pIC50 [1] | pIC50 [2] | pIC50 [3] | pIC50 [4] | Ratio IC50 (Homo sapiens) | pIC50 (Interstitial collagenase) | Structure (SMILES) |
| --- | --- | --- | --- | --- | --- | --- |
| 8.96 | 8.85 |  |  |  |  | CC1(C)C[C@@H](O)CN(S(=O)(=O)c2ccc(OCc3ccc(Cl)cc3Cl)cc2)[C@H]1C(=O)NO |
|  | 7.43 | 5.68 | < 5.00 | 10 | < 5.00 | C[C@@H]1CN(S(=O)(=O)N[C@@]2(C(=O)O)[C@H](C)[C@@H]2c2ccccc2)CCN1c1ccc(Cl)cc1 |
| 8.52 | 7.92 | < 5.00 | 6.37 |  | < 5.00 | O=C(NO)[C@@H](NCC1CC1)[C@@H](Cc1cccc(O)c1)C(=O)N[C@H]1c2ccccc2C[C@H]1O |
|  | 7.64 | 7.00 | < 5.00 |  | 5.82 | C[C@@H]1[C@H](c2ccccc2)[C@]1(NS(=O)(=O)c1cc2nc3cc(Cl)ccn3c2s1)C(=O)O |
|  | 7.57 | 5.27 | < 5.00 | 200 | < 5.00 | C[C@@H]1CN(S(=O)(=O)N[C@@]2(C(=O)O)[C@H](C)[C@@H]2c2ccccc2)CCN1c1cc(C(F)F)on1 |
|  | 6.74 | < 5.00 | < 5.00 |  | < 5.00 | C[C@@H]1CN(S(=O)(=O)N[C@@]2(C(=O)O)[C@H](C)[C@@H]2c2ccccc2)CCN1c1ccc(F)cc1 |
|  | 6.48 | 5.37 | < 5.00 |  | < 5.00 | COc1ccc2c(c1)nc1n2CCN(S(=O)(=O)N[C@@]2(C(=O)O)[C@H](C)[C@@H]2c2ccccc2)C1 |
|  | 6.89 | 5.96 | < 5.00 |  | 5.59 | C[C@@H]1CN(S(=O)(=O)N[C@@]2(C(=O)O)[C@H](C)[C@@H]2c2ccccc2)CCN1c1cc(C(C)(F)F)on1 |
|  | 8.08 | 8.10 | 5.96 |  | 6.64 | C[C@@H]1[C@H](c2ccccc2)[C@]1(NS(=O)(=O)c1cc2[nH]c3cc(F)ccc3c2s1)C(=O)O |
|  | 7.33 | 5.60 | < 5.00 | 10 | < 5.00 | C[C@@H]1[C@H](c2ccccc2)[C@]1(NS(=O)(=O)N1CCN(c2ccc(Cl)cc2)[C@@H](C)C1)C(=O)O |
|  | 7.77 | 8.89 | 5.80 |  | 7.48 | COc1cnn(-c2ccc(S(=O)(=O)N[C@@]3(C(=O)O)[C@H](C)[C@@H]3c3ccccc3)s2)c1 |
|  | 7.77 | 5.68 | 5.20 |  | < 5.00 | C[C@@H]1[C@H](c2ccccc2)[C@]1(NS(=O)(=O)N1CCc2c(nc3cc(F)ccn23)C1)C(=O)O |
|  | 7.17 | 5.85 | < 5.00 |  | < 5.00 | COCc1cc(N2CCN(S(=O)(=O)N[C@@]3(C(=O)O)[C@H](C)[C@@H]3c3ccccc3)C[C@H]2C)no1 |
|  | 7.68 | 6.57 | < 5.00 |  | < 5.00 | C[C@@H]1[C@H](c2ccccc2)[C@]1(NS(=O)(=O)N1CCc2c(nc3cc(Cl)ccn23)C1)C(=O)O |
| 6.68 | 5.96 |  |  |  |  | CC(C)(NC(=O)[C@H](CCC(=O)O)NC(=O)c1ccc(-c2ccccc2)cc1)c1ccccc1 |
|  | 8.07 | 6.85 | < 5.00 |  | 5.38 | C[C@@H]1[C@H](c2ccccc2)[C@]1(NS(=O)(=O)N1CCc2c(nn3cc(F)ccc23)C1)C(=O)O |
|  | 7.18 | 6.55 | < 5.00 |  | 5.43 | C[C@@H]1[C@H](c2ccccc2)[C@]1(NS(=O)(=O)N1Cc2nc3cc(Cl)ccn3c2C1)C(=O)O |
|  | 7.70 | 5.96 | < 5.00 |  | < 5.00 | C[C@@H]1[C@H](c2ccccc2)[C@]1(NS(=O)(=O)N1CCn2c(nc3cc(F)ccc32)C1)C(=O)O |
| 6.68 | 6.02 |  |  |  |  | O=C(NO)c1nc2ccccc2c2c1CN(c1ccc(OCc3ccccc3)cc1)C2=O |
|  | 6.60 | 5.31 | < 5.00 |  | < 5.00 | C[C@@H]1[C@H](c2ccccc2)[C@]1(NS(=O)(=O)N1CCn2c(nc3cc(C#N)ccc32)C1)C(=O)O |

Source: ChEMBL document CHEMBL1765003, “Discovery of (1S,2R,3R)-2,3-dimethyl-2-phenyl-1-sulfamidocyclopropanecarboxylates: novel and highly selective aggrecanase inhibitors” (J Med Chem, 2011)
